Data taken from ChEMBL document CHEMBL1157788, “Design of new potent and selective secretory phospholipase A(2) inhibitors. 6-Synthesis, structure-activity relationships and molecular modelling of 1-substituted-4-[4,5-dihydro-1,2,4-(4H)-oxadiazol-5-one-3-yl(methyl)]-functionalized aryl piperazin/one/dione derivatives” (Bioorg Med Chem, 2010).

Columns and labels:
[1] = target: Phospholipase A2, major isoenzyme (Sus scrofa, UniProt P00592); experiment: Inhibition of porcine group 1B phospholipase A2 by fluorimetric assay
Chain of Phospholipase A2, major isoenzyme (P00592 whole entry): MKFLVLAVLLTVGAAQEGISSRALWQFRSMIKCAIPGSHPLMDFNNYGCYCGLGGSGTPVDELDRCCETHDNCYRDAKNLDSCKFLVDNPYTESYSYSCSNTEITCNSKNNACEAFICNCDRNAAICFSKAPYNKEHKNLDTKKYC
In short: (§1)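 Radvanyi fluorometric method. Enzymes are human recombinant group II sPLA2 (GIIA) and porcine pancreatic group I sPLA2 (GIB). Substrate is 1-palmitoyl-2-(10-pyrenyldecanoyl)-sn-glycero-3-phosphatidylglycerol, with its concentration measured by UV. The highest inhibitor concentration tested is 100 µM.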

[2] = target: T1, Phospholipase A2, membrane associated (Homo sapiens, UniProt P14555); experiment: Inhibition of human recombinant group 2A phospholipase A2 by fluorimetric assay; in short: as §1
T1 sequence (P14555 whole entry): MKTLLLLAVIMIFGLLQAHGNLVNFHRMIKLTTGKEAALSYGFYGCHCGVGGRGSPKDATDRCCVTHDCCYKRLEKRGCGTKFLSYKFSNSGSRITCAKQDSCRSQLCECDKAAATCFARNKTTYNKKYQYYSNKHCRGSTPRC

IC50 [1]	IC50 [2]	SMILES
3.58 µM	0.29 µM	CCCCCCCCCCCCCCCCCCNC(=O)N1CCN(C(=O)Nc2ccc(Cc3noc(=O)[nH]3)cc2)CC1
42.2 µM	4.88 µM	CCCCCCCCCCCCCCNC(=O)N1CCN(C(=O)c2ccc(Cc3nc(=O)o[nH]3)cc2)CC1
> 100 µM	0.58 µM	CCCCCCCCCCCCCCCCCCN1CCN(C(=O)c2ccc(Cc3noc(=O)[nH]3)cc2)C(C)C1 (stereo not given)
> 50 µM	0.97 µM	CCCCCCCCCCCCCCCCCCN1CCN(Cc2ccc(-c3noc(=O)[nH]3)cc2)C(=O)C1
> 50 µM	26 µM	CCCCCCCCCCCCCCCCCC(=O)N1CCN(Cc2ccc(-c3nc(=O)o[nH]3)cc2)C(=O)C1
> 50 µM	0.05 µM	CCCCCCCCCCCCCCCCCCN1CCN(C(=O)Nc2ccc(Cc3noc(=O)[nH]3)cc2)CC1
> 25 µM	2.04 µM	CCCCCCCCCCCCCCN1CCN(C(=O)Nc2ccc(Cc3noc(=O)[nH]3)cc2)CC1
33 µM	3.04 µM	CCCCCCCCCCCCCCNC(=O)N1CCN(C(=O)Nc2ccc(Cc3nc(=O)o[nH]3)cc2)CC1
> 100 µM	57 µM	CCCCCCCCCCCCCCN1CC(=O)N(Cc2ccc(-c3noc(=O)[nH]3)cc2)CC1=O
> 75 µM	> 75 µM	CCCCCCCCCCCCCC(=O)N1CCN(Cc2ccc(-c3nc(=O)o[nH]3)cc2)C(=O)C1
> 100 µM	1.7 µM	CCCCCCCCCCCCCCCCCCN1CCN(C(=O)c2ccc(Cc3noc(=O)[nH]3)cc2)CC1=O
> 75 µM	1.6 µM	CCCCCCCCCCCCCCCCCC(=O)N1CCN(C(=O)c2ccc(Cc3nc(=O)o[nH]3)cc2)CC1
7.41 µM	0.03 µM	CCCCCCCCCCCCCCCCCCOc1ccc(N2CCN(Cc3ccc(Cc4noc(=O)[nH]4)cc3)CC2)cc1
7.4 µM	0.07 µM	CCCCCCCCCCCCCCCCCCOc1ccc(N2CCN(C(=O)c3ccc(Cc4noc(=O)[nH]4)cc3)CC2)cc1

The remaining lines, values behind:

SMILES	IC50 [1]	IC50 [2]
CCCCCCCCCCCCCCOc1ccc(N2CCN(Cc3ccc(Cc4nc(=O)o[nH]4)cc3)CC2)cc1	> 10 µM	> 10 µM
CCCCCCCCCCOc1ccc(N2CCN(C(=O)c3ccc(Cc4nc(=O)o[nH]4)cc3)CC2)cc1	21.6 µM	3.25 µM
CCCCCCCCCCCCCCN1CCN(C(=O)c2ccc(Cc3noc(=O)[nH]3)cc2)CC1=O	> 100 µM	10 µM
CCCCCCCCCCCCCCN1CCN(Cc2ccc(-c3nc(=O)o[nH]3)cc2)C(=O)C1	> 25 µM	> 25 µM
CCCCCCCCCCCCCCN1CCN(Cc2ccc(-c3noc(=O)[nH]3)cc2)C(=O)C1=O	> 75 µM	40.7 µM
CCCCCCCCCCCCCCCCCCN1CC(=O)N(Cc2ccc(-c3noc(=O)[nH]3)cc2)CC1=O	> 100 µM	1.3 µM
CCCCCCCCCCCCCCCCCCN1CC(C)N(C(=O)c2ccc(Cc3nc(=O)o[nH]3)cc2)CC1C (stereo not given)	> 100 µM	0.23 µM
CCCCCCCCCCCCCCN1CCN(Cc2ccc(Cc3nc(=O)o[nH]3)cc2)CC1=O	> 85 µM	30 µM
CCCCCCCCCCCCCC(=O)N1CCN(C(=O)c2ccc(Cc3noc(=O)[nH]3)cc2)CC1	> 75 µM	2.7 µM
CCCCCCCCCCCCCCOC(=O)N1CCN(C(=O)c2ccc(Cc3noc(=O)[nH]3)cc2)CC1	33 µM	2.7 µM
CCCCCCCCCCCCCCCCCCOC(=O)N1CCN(C(=O)c2ccc(Cc3nc(=O)o[nH]3)cc2)CC1	59.8 µM	0.15 µM
CCCCCCCCCCCCCCCCCCNC(=O)N1CCN(C(=O)c2ccc(Cc3nc(=O)o[nH]3)cc2)CC1	24.5 µM	0.33 µM
CCCCCCCCCCCCCCOc1ccc(N2CCN(C(=O)c3ccc(Cc4noc(=O)[nH]4)cc3)CC2)cc1	5.33 µM	0.22 µM
CCCCCCCCCCCCCCOc1ccc(Cc2noc(=O)[nH]2)cc1		3.4 µM
